The source made the active and inactive calls. The rule behind the calls is not given here.
Experiments:
K562 [1] = experiment: Cytotoxicity against human K562 cells assessed as reduction in cell viability after 48 hrs by MTT assay; type: functional, cell-based; conditions: K562, 48 h
Jurkat [2] = experiment: Induction of apoptosis in human Jurkat cells at 30.08 uM after 12 hrs by Annexin-V FITC staining-based flow cytometry relative to control; type: functional
[3] = Selectivity index, ratio of IC50 for human PBMC to IC50 for human K562 cells after 24 hrs; type: toxicity; conditions: PBMC versus K562 cells, read-out: Ratio IC50
Summary of the method: (§1)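 MTT viability after 24 h exposure to 1-100µM; untreated control OD taken as 100%. IC50 by curve fitting in each line and in PBMC from six healthy donors (Ficoll-Hypaque). SI = IC50 PBMC / IC50 tumor line; SI ≥5 high, 2–5 moderate, <2 low.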

Jurkat [4] = experiment: Induction of apoptosis in human Jurkat cells assessed as increase in chromatin condensation at 30.08 uM by acridine orange/ethidium bromide staining-based fluorescence microscopic analysis; type: functional, cell-based
Jurkat [5] = experiment: Induction of apoptosis in human Jurkat cells assessed as increase in caspase-3 expression at 30.08 uM after 12 hrs by flow cytometric analysis relative to control; type: functional
Daudi = experiment: Cytotoxicity against human Daudi cells assessed as reduction in cell viability after 72 hrs by MTT assay; type: functional, cell-based
Jurkat [6] = experiment: Cell cycle arrest in human Jurkat cells assessed as increase in accumulation at S phase at 30.08 uM after 12 hrs by propidium iodide/RNAse staining based flow cytometric analysis; type: functional
K562 [7] = experiment: Induction of apoptosis in human K562 cells assessed as increase in chromatin condensation at 32 uM by acridine orange/ethidium bromide staining-based fluorescence microscopic analysis; type: functional, cell-based
PBMC = experiment: Cytotoxicity against human PBMC assessed as reduction in cell viability after 72 hrs by MTT assay; type: cell-based
Jurkat (human) = experiment: Induction of apoptosis in human Jurkat cells assessed as increase in AIF release at 30.08 uM after 12 hrs by flow cytometric analysis relative to control
B16-F10 [8] = experiment: Cytotoxicity against mouse B16F10 cells assessed as reduction in cell viability after 72 hrs by MTT assay; type: functional, cell-based; conditions: B16-F10, 72 h
B16-F10 [9] = experiment: Cytotoxicity against mouse B16F10 cells assessed as reduction in cell viability after 24 hrs by MTT assay; type: functional, cell-based; conditions: B16-F10, 24 h
Summary of the method: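 MTT viability after 24 h exposure. Cells seeded at 5x10^4 per well and tested at 1-100 µM. Optical density of untreated cells set as 100% viable. IC50 derived by curve fitting. PBMC from healthy non-smoking volunteers, isolated by Ficoll-Hypaque.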

[10] = Hemolytic activity in human RBC at 3 times IC50 relative to control; type: ADME, cell-based, Erythrocyte; conditions: red blood cells (erythrocytes), read-out: Activity
Summary of the method: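 RBC from healthy non-smoking volunteers incubated with increasing concentrations of the selected pyrazolines. Saline served as the 0% lysis control and distilled water as the 100% lysis control. Percent hemolysis calculated relative to these controls.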

[11] = Selectivity index, ratio of IC50 for human PBMC to IC50 for human Daudi cells after 24 hrs; summary of the method: as §1

Compound: COc1cc(C2=NN(C(C)=O)C(c3ccc(Br)cc3)C2)cc(OC)c1OC (centres undefined)
- IC50 (K562 [1]): 16.2 µM
- Activity (Jurkat [2]): 24.6%
- selectivity ratio at 24 h [3]: 11
- Activity (Jurkat [4]): Active
- Activity (Jurkat [5]): 128.3%
- IC50 (Daudi): 33 µM
- Activity (Jurkat [6]): inactive
- Activity (K562 [7]): Active
- IC50 (PBMC): 118 µM
- Activity (Jurkat (human)): 33.2%
- IC50 (B16-F10 [8]): 62.5 µM
- IC50 (B16-F10 [9]): 98.7 µM
- hemolysis at 3 times IC50 [10]: 1.6%
- Ratio IC50 [11]: 6.8

Source: ChEMBL document CHEMBL4308915, “Synthesis of novel pyrazoline derivatives and the evaluation of death mechanisms involved in their antileukemic activity” (Bioorg Med Chem, 2019)
